Results as given in paper PMC9748978 (RSC Advances, 2022).
Like-named read-outs stand apart in the source and are kept apart here.

Experiments:
[1] = Tack; assay type: physicochemical; conditions: transdermal patch (cross-linked adhesive film containing the active ingredient)
Method in brief: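 Tested with a tensile testing machine per AFERA 4015. The patch has an acrylate copolymer adhesive matrix with the active substance added as an ethyl acetate solution, dosed on the basis of 200 mg per 140 cm2. It was coated at 250 μm on polyester film and cross-linked by UV after 10 min at 110 °C.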

[2] = n-octanol/water partition coefficient, shake flask method; assay type: physicochemical; conditions: n-octanol–water, 25 °C
Method in brief: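 10 mg of compound was shaken with 5 ml n-octanol-saturated water and 5 ml water-saturated n-octanol, stirred 3 h at 25 °C, and the layers were separated. Aqueous concentration was measured by HPLC. Octanol-layer concentration was taken as total minus aqueous. log P = log C0 − log Cw.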

[3] = Accumulation in the skin after 24 h penetration; assay type: in vitro ADME, pig; conditions: after 24 h of penetration from solution, porcine skin
Method in brief: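 Franz diffusion cells with porcine abdominal skin, PBS (pH 7.4) acceptor at 37.0 ± 0.5 °C. After 24 h penetration the skin was removed, rinsed in PBS pH 7.4, dried at room temperature, weighed, cut to the 1 cm2 diffusion area and minced. It was then extracted in methanol for 24 h at 4 °C, homogenized 3 min and centrifuged at 3500 rpm for 5 min. Supernatant was assayed by HPLC, expressed as μg IBU per g skin.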

[4] = Solubility in water; assay type: physicochemical; conditions: 25 °C, 24 h
[5] = assay type: in vitro ADME; conditions: pig skin; for CUM – cumulative permeation mass / Q – the percentage of the applied dose after 24 h: 24 h; for CUM – cumulative permeation mass / Q – the percentage of the applied dose after 24 h / J SS – steady-state flux / K P – permeability coefficient / K m – skin partition coefficient / L T – lag time: solution in 70% ethanol; for steady-state flux (JSS): from ethanol solution
Method in brief: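 Pig abdominal skin in Franz cells with 8 cm3 PBS (pH 7.4) acceptor at 37.0 ± 0.5 °C, stirred 400 rpm. Donor: 1 cm3 of about 5% solution (about 0.05 g cm−3) in 70% ethanol, stoppered. Acceptor sampled (0.3 cm3, buffer replaced) at 0.5–24 h and assayed by HPLC. Jss is the slope of cumulative mass versus time, and lag time is the x-intercept. Kp, D and Km are calculated from these. Mean ± SD, ANOVA/Tukey.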

[6] = Thermogravimetric analysis; assay type: physicochemical; conditions: compound, TG
Method in brief: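 About 5 mg samples were heated from 25 to 1000 °C on a thermobalance under nitrogen (10 ml min−1) and under air (25 ml min−1). Onset decomposition temperature was read from TG curves and maximum decomposition temperature from DTG curves.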

[7] = compound, TG; cited from earlier work
[8] = assay type: in vitro ADME, pig; conditions: from transdermal patch

| Molecule | Tack [1] | log P [2] | accumulation in the skin [3] | Solubility in water [4] | Solubility in water (as ibuprofen) [4] | CUM – cumulative permeation mass [5] | Q – the percentage of the applied dose after 24 h [5] | J SS – steady-state flux [5] | K P – permeability coefficient [5] | K m – skin partition coefficient [5] | L T – lag time [5] | T max (maximum decomposition temperature) [6] | T onset (the onset of the thermal degradation) [6] | steady-state flux (JSS) [5] | T max (maximum decomposition temperature) [7] | T onset (the onset of the thermal degradation) [7] | delay time (lag time) [8] |
| --- | --- | --- | --- | --- | --- | --- | --- | --- | --- | --- | --- | --- | --- | --- | --- | --- | --- |
| CC(C)Cc1ccc(C(C)C(=O)[O-])cc1.[Na+] (stereo not drawn) [[IBU][Na], sodium ibuprofenate] | 0.05 N | – | – | – | – | – | – | – | – | – | – | – | – | – | – | – | – |
| CC(C)Cc1ccc(C(C)C(=O)O)cc1.CCCOC(=O)[C@@H](N)Cc1ccc(O)cc1 [[TyrOPr][IBU], L-tyrosine propyl ester ibuprofenate] | – | +1.055 | 609.35 ± 106.07 μg IBU per g skin | 8.569 ± 0.022 g dm^−3 | 4.188 ± 0.065 g IBU per dm^3 | 284.27 μg cm^−2 | 9.51% | 25.57 μg cm^−2 | 4971.7 ×10⁻⁶ cm/s | 0.229 | 2.133 min | 209.4 °C | 148.1 °C | – | – | – | – |
| CC(C)Cc1ccc(C(C)C(=O)O)cc1.CCCOC(=O)[C@@H](N)Cc1ccccc1 [[PheOPr][IBU], L-phenylalanine propyl ester ibuprofenate] | – | +1.021 | 602.86 ± 76.98 μg IBU per g skin | 9.481 ± 0.066 g dm^−3 | 4.596 ± 0.161 g IBU per dm^3 | 454.86 μg cm^−2 | 15.80% | 28.01 μg cm^−2 | 5446.1 ×10⁻⁶ cm/s | 0.200 | 1.705 min | – | – | 28.01 μg IBU per cm^2 h | 210.4 °C | 157.0 °C | about 1 h |
| L-histidine propyl ester bis(ibuprofenate) [[HisOPr][IBU]] | – | +0.963 | – | – | – | 335.13 μg cm^−2 | 7.90% | 21.33 μg cm^−2 | 4143.9 ×10⁻⁶ cm/s | 0.192 | 2.141 min | 212.5 °C | 157.5 °C | 21.33 μg IBU per cm^2 h | – | – | – |
| CC(C)Cc1ccc(C(C)C(=O)O)cc1 (racemic) [[IBU], (R,S)-Ibuprofen, reference compound] | – | – | 725.49 ± 164.6184 μg IBU per g skin | – | – | 133.35 μg cm^−2 | 9.33% | 25.87 μg cm^−2 | – | 0.281 | 2.582 min | – | – | 25.87 μg IBU per cm^2 h | 218.7 °C | 189.8 °C | – |
| CC(C)Cc1ccc(C(C)C(=O)O)cc1.CCCOC(=O)[C@@H](N)Cc1c[nH]c2ccccc12 [[TrpOPr][IBU], L-tryptophan propyl ester ibuprofenate] | – | +1.044 | 595.41 ± 76.32 μg IBU per g skin | 9.396 ± 0.027 g dm^−3 | 4.577 ± 0.037 g IBU per dm^3 | 319.22 μg cm^−2 | 12.42% | 22.72 μg cm^−2 | 4418.6 ×10⁻⁶ cm/s | 0.208 | 2.179 min | 219.3 °C | – | – | – | – | – |
